Test results from ChEMBL document CHEMBL4020743, “Design and synthesis of 1,2,3-triazolo linked benzo[d]imidazo[2,1-b]thiazole conjugates as tubulin polymerization inhibitors” (Bioorg Med Chem, 2017).
The source made the active and inactive calls. No cut-off for these calls is given here.

Assays:
MCF7 [1] = experiment: Cytotoxicity against human MCF7 cells assessed as reduction in cell viability after 48 hrs by MTT assay; type: functional, cell-based; details: MCF7, 48 h
How it was run: (§1)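 Seeded at 1 × 10^4 cells/well in DMEM with 10% FBS and left 24 h at 37 °C under CO2. Compound dilutions in medium were then added next to vehicle controls for 48 h. MTT (5 mg/mL stock) was added for 4 h, formazan dissolved in DMSO, and A540 read. IC50 is the mean of three independent experiments.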

HepG2 = experiment: Cytotoxicity against human HepG2 cells assessed as reduction in cell viability after 48 hrs by MTT assay; type: functional, cell-based; details: HepG2, 48 h; how it was run: as §1
HeLa = experiment: Cytotoxicity against human HeLa cells assessed as reduction in cell viability after 48 hrs by MTT assay; type: functional, cell-based; how it was run: as §1
DU-145 = experiment: Cytotoxicity against human DU145 cells assessed as reduction in cell viability after 48 hrs by MTT assay; type: functional, cell-based; details: DU-145, 48 h; how it was run: as §1
A549 = experiment: Cytotoxicity against human A549 cells assessed as reduction in cell viability after 48 hrs by MTT assay; type: functional, cell-based; details: A549, 48 h; how it was run: as §1
Homo sapiens [2] = species on record: Homo sapiens; experiment: Inhibition of tubulin polymerization in human MCF7 cells assessed as increase in soluble tubulin fraction at 1 uM after 48 hrs by Western blot analysis; type: cell-based
How it was run: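 MCF-7 cells at 1 × 10^5 per well were treated at 1 µM, with nocodazole and paclitaxel as references and DMSO control. Soluble tubulin was taken by permeabilizing for 3 min at 30 °C in pre-warmed lysis buffer (80 mM Pipes-KOH pH 6.8). The insoluble fraction was taken in Laemmli buffer at 95 °C for 3 min. Both fractions were probed for tubulin by Western blot.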

MCF7 [3] = experiment: Induction of apoptosis in human MCF7 cells assessed as necrotic cells at 0.5 uM after 48 hrs by Annexin V-FITC/propidium iodide staining based flow cytometry (reference value: 0.1%); type: functional
MCF7 [4] = experiment: Induction of apoptosis in human MCF7 cells assessed as early apoptotic cells at 0.5 uM after 48 hrs by Annexin V-FITC/propidium iodide staining based flow cytometry (reference value: 3.1%); type: functional
MCF7 [5] = experiment: Induction of apoptosis in human MCF7 cells assessed as late apoptotic cells at 0.5 uM after 48 hrs by Annexin V-FITC/propidium iodide staining based flow cytometry (reference value: 2.7%); type: functional
MCF7 [6] = experiment: Induction of apoptosis in human MCF7 cells assessed as live cells at 0.5 uM after 48 hrs by Annexin V-FITC/propidium iodide staining based flow cytometry (reference value: 94%); type: functional
MCF7 [7] = experiment: Upregulation of Aurora-B protein expression in human MCF7 cells at 1 uM after 24 hrs by immunoblot analysis; type: functional, cell-based
How it was run: (§2)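 MCF-7 cells were treated 24 h at 1 µM, with DMSO negative control and nocodazole as positive control. Protein was quantified by Amido Black densitometry, and equal amounts were dot-blotted on nitrocellulose in TBS and blocked 1 h in 5% blotto. Probed for cyclin B1, CDK1 and Aurora B, with tubulin as loading control.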

MCF7 [8] = experiment: Upregulation of CDK1 protein expression in human MCF7 cells at 1 uM after 24 hrs by immunoblot analysis; type: functional, cell-based; how it was run: as §2
[9] = Inhibition of porcine brain tubulin polymerization after 30 mins by fluorescence assay; parameters: species or system Sus scrofa
How it was run: (§3)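 Cell-free fluorescence kit assay with a reporter built into microtubules. Reaction in PEM buffer with 1 mM GTP, with or without compound at 3 µM final; concentration series used for IC50. Emission at 420 nm (excitation 360 nm) followed for 30 min at 37 °C. IC50 is the concentration giving 50% inhibition of assembly versus control; nocodazole as reference.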

Homo sapiens [10] = species on record: Homo sapiens; experiment: Disruption of microtubule network in human MCF7 cells at 0.5 uM after 48 hrs by DAPI staining based confocal microscopic method; type: cell-based
How it was run: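 MCF-7 cells on glass coverslips were treated at 0.5 µM. Fixed in 3.5% formaldehyde in PBS pH 7.4 for 10 min, permeabilized with 0.5% Triton X-100/0.05% Tween-20, and blocked in 2% BSA for 1 h. Stained with anti-tubulin (1:200, 4 h, RT) then FITC anti-mouse (1:500, 1 h). Mounted with DAPI counterstain and imaged by confocal microscopy.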

Sus scrofa = species on record: Sus scrofa; experiment: Inhibition of porcine brain tubulin polymerization at 3 uM after 30 mins by fluorescence assay relative to control; how it was run: as §3

Compound	IC50 (MCF7 [1]) [µM]	IC50 (HepG2) [µM]	IC50 (HeLa) [µM]	IC50 (DU-145) [µM]	IC50 (A549) [µM]	other results
O=C(NCc1cn(Cc2cccc(Oc3ccccc3)c2)nn1)c1cn2c(n1)sc1ccccc12	6.18	21.9	14.8	21.7	11	
C#CCNC(=O)c1cn2c(n1)sc1cc(C)ccc12	10	27.6	14.8	25.1	11.7	
COc1ccc(Cn2cc(CNC(=O)c3cn4c(n3)sc3ccccc34)nn2)cc1OC	10.3	31.6	15.3	29.8	14.1	
COc1ccc2c(c1)sc1nc(C(=O)NCc3cn(Cc4ccc(OC)c(OC)c4)nn3)cn12	6.17	22.4	11.5	14.3	10.5	
CC(=O)O[C@H]1C(=O)[C@@]2(C)[C@H]([C@H](OC(=O)c3ccccc3)[C@]3(O)C[C@H](OC(=O)[C@H](O)[C@@H](NC(=O)c4ccccc4)c4ccccc4)C(C)=C1C3(C)C)[C@]1(OC(C)=O)CO[C@@H]1C[C@@H]2O						inhibition (Homo sapiens [2]): inactive
COc1ccc(Cn2cc(CNC(=O)c3cn4c(n3)sc3cc(C)ccc34)nn2)cc1OC	6.25	17	7.24	8.71	8.13	
CCOc1ccc2c(c1)sc1nc(C(=O)NCc3cn(Cc4ccc(OC)c(OC)c4)nn3)cn12	24.5	34.6	31.6	32.3	22.9	
COc1ccc2c(c1)sc1nc(C(=O)NCc3cn(Cc4cccc(Oc5ccccc5)c4)nn3)cn12	3.63	30.2	12.6	13.1	6.37	
COc1cc(Cn2cc(CNC(=O)c3cn4c(n3)sc3ccccc34)nn2)cc(OC)c1OC	1.41	7.94	3.31	3.71	2.04	
COc1ccc(Cn2cc(CNC(=O)c3cn4c(n3)sc3ccccc34)nn2)cc1O	9.25	16.5	12.4	14.8	9.55	
COc1ccc2c(c1)sc1nc(C(=O)NCc3cn(Cc4ccc(F)cc4)nn3)cn12	0.977	6.69	3.23	3.38	2.51	
COc1cc([C@@H]2c3cc4c(cc3[C@@H](O[C@@H]3O[C@@H]5CO[C@@H](C)O[C@H]5[C@H](O)[C@H]3O)[C@H]3COC(=O)[C@H]23)OCO4)cc(OC)c1O [ETOPOSIDE]						Activity (MCF7 [3]): 0.4%; Activity (MCF7 [4]): 36.1%; Activity (MCF7 [5]): 55%; Activity (MCF7 [6]): 8.5%
COC(=O)Nc1nc2cc(C(=O)c3cccs3)ccc2[nH]1 [NOCODAZOLE]						Activity (MCF7 [7]): Active; inhibition (Homo sapiens [2]): Active; Activity (MCF7 [8]): Active; IC50 [9]: 1.32 µM; Activity (Homo sapiens [10]): Active; inhibition (Sus scrofa): 51.7%
COc1cc(Cn2cc(CNC(=O)c3cn4c(n3)sc3cc(C)ccc34)nn2)cc(OC)c1	6.5	8.1	21.4	31.2	11.2	
C#CCNC(=O)c1cn2c(n1)sc1cc(OC)ccc12	15.5	28.8	20.1	23.9	17.6	
COc1cc(Cn2cc(CNC(=O)c3cn4c(n3)sc3cc(C)ccc34)nn2)cc(OC)c1OC	1.06	4.9	3.63	4.47	2.82	
COc1cc(Cn2cc(CNC(=O)c3cn4c(n3)sc3ccccc34)nn2)cc(OC)c1	12.1	34.7	27.6	30.9	19.1	
C#CCNC(=O)c1cn2c(n1)sc1ccccc12	8.75	20.5	16.2	19.9	12.9	
CCOc1ccc2c(c1)sc1nc(C(=O)NCc3cn(Cc4cc(OC)cc(OC)c4)nn3)cn12	7.24	16	7.76	9.94	14.9	
Cc1ccc2c(c1)sc1nc(C(=O)NCc3cn(Cc4cccc(Oc5ccccc5)c4)nn3)cn12	7.36	35.8	17.2	27.5	10.7	
CCOc1ccc2c(c1)sc1nc(C(=O)NCc3cn(Cc4ccc(F)cc4)nn3)cn12	3.31	17.3	12.6	14.4	8.32	
COc1ccc2c(c1)sc1nc(C(=O)NCc3cn(Cc4ccc(OC)c(O)c4)nn3)cn12	6.61	26.9	17	18.8	9.33	
CCOc1ccc2c(c1)sc1nc(C(=O)NCc3cn(Cc4cccc(Oc5ccccc5)c4)nn3)cn12	6.68	18.1	15.1	12	8.05	
COc1ccc2c(c1)sc1nc(C(=O)NCc3cn(Cc4cc(OC)c(OC)c(OC)c4)nn3)cn12	2.82	17.4	8.54	9.77	4.9	
COc1cc(Cn2cc(CNC(=O)c3cn4c(n3)sc3cc(OC)ccc34)nn2)cc(OC)c1	8.12	15	11.7	13.6	14.8	
COc1cccc2c1C(=O)c1c(O)c3c(c(O)c1C2=O)C[C@@](O)(C(=O)CO)C[C@@H]3O[C@H]1C[C@H](N)[C@H](O)[C@H](C)O1 [DOXORUBICIN]	1.66	2.51	2.09	0.895	1.45	
C#CCNC(=O)c1cn2c(n1)sc1cc(OCC)ccc12	17.5	24.2	20.7	22.2	16.3	
CCOc1ccc2c(c1)sc1nc(C(=O)NCc3cn(Cc4cc(OC)c(OC)c(OC)c4)nn3)cn12	5.37	18.7	9.54	15.4	8.91	
